From ChEMBL document CHEMBL5584271, “Synthesis and Biological Analysis of Iso-dimethyltryptamines in a Model of Light-Induced Retinal Degeneration” (2024)
Active and inactive are the calls of the source. No cut-off for these calls is given here.

Key:
Mus musculus [1] = experiment: (§1) Protection against light-induced retinal degeneration in dark-adaptated BALB/c albino mouse assessed as reduction in ONL thinning at 10 mg/kg, ip dosed preincubated with compound for 15 to 30 mins of mydriasis followed by exposure to bright light at 15kLux for 30 mins by electroretinography analysis; type: functional, organism-based; conditions: time 45-60 min
Outline: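 Dark-adapted BALB/c albino mice (5–8 weeks) were dosed ip at 10 mg/kg (vehicle 25% DMSO/75% saline) 30 min before 30 min of 15 kLux white light. Pupils were dilated with metaoxedrine/tropicamide at 30 and 15 min prior. One week later, OCT centred on the optic nerve head measured ONL thickness 500 μm from the ONH border, averaged over four quadrants. Analysis used Welch's ANOVA with Dunnett's T3 tests.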

Mus musculus [2] = experiment: as §1, with “ERG a- and b-wave amplitude deterioration” for “ONL thinning”; type: functional, organism-based; conditions: time 45-60 min
Outline: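 BALB/c albino mice (5–8 weeks) were dark-adapted overnight and given 10 mg/kg ip in 25% DMSO/75% saline 30 min before light. Pupils were dilated with metaoxedrine (20 mg/mL) plus tropicamide (4 mg/mL) at 30 and 15 min prior. Freely moving mice received 30 min of 15 kLux white light. ERG a- and b-wave amplitudes were recorded one week later (10 cd·s/m2 stimulus). Analysis used Welch's ANOVA with Dunnett's T3 post hoc tests.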

[3] = molecular target: T1, 5-hydroxytryptamine receptor 1A (Homo sapiens) (UniProt P08908); experiment: Binding affinity to 5-HT1A (unknown origin)
T1 sequence (whole entry): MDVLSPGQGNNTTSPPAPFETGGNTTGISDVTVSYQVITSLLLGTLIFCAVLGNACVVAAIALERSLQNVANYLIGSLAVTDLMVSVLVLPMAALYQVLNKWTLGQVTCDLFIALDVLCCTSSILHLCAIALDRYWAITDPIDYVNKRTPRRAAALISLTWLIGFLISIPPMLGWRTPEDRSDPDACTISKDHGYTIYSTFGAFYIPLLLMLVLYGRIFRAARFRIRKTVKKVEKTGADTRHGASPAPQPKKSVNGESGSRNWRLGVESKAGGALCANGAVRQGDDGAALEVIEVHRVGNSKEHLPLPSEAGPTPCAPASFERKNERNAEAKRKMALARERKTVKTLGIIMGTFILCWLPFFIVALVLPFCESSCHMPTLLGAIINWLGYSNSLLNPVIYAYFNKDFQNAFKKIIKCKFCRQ

[4] = molecular target: 5-hydroxytryptamine receptor 2A (Homo sapiens) (UniProt P28223); experiment: Binding affinity to 5-HT2A (unknown origin)
[5] = molecular target: 5-hydroxytryptamine receptor 2B (Homo sapiens) (UniProt P41595); experiment: Binding affinity to 5-HT2B (unknown origin)
[6] = molecular target: T2, 5-hydroxytryptamine receptor 2C (Homo sapiens) (UniProt P28335); experiment: Binding affinity to 5-HT2C (unknown origin)
T2 sequence (whole entry): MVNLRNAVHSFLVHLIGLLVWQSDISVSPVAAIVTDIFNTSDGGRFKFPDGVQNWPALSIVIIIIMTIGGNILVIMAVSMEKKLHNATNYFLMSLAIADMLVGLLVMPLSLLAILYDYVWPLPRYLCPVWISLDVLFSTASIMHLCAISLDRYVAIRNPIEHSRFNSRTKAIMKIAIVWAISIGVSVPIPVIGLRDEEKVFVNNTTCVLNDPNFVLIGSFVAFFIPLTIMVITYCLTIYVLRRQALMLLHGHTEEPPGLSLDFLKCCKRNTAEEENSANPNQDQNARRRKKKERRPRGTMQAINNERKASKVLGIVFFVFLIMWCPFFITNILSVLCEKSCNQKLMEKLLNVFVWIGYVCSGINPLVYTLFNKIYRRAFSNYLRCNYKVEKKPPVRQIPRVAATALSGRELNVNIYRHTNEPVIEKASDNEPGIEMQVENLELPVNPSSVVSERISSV

Mus musculus [7] = experiment: as §1, with “[…] relative to control” for “analysis”; type: functional; parameters: scale not given: the % may be the effect or the level left; conditions: time 45-60 min
Outline: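 Same LIRD protocol in BALB/c mice aged 5–8 weeks: 10 mg/kg ip in 25% DMSO/saline 30 min before 30 min of 15 kLux white light, with mydriatics given beforehand. OCT imaging one week later, centred on the optic nerve head. ONL thickness measured 500 μm from the ONH border and averaged over four quadrants. Compared with vehicle; Welch's ANOVA with Dunnett's T3.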

Mus musculus [8] = experiment: as §1, with “ERG a- and b-wave amplitude deterioration” for “ONL thinning”, “analysis relative to control” for “analysis”; type: functional; parameters: scale not given: the % may be the effect or the level left; conditions: time 45-60 min
Outline: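 BALB/c albino mice aged 5–8 weeks, dark-adapted overnight. Dosed 10 mg/kg ip in 25% DMSO/75% saline 30 min before light. Pupils dilated with metaoxedrin (20 mg/mL) plus tropicamide (4 mg/mL) at 30 and 15 min prior. Exposed to 15 kLux white light for 30 min, freely moving. ERG a- and b-wave amplitudes recorded one week later at 10 cd·s/m2 stimulus. Compared with vehicle; mean ± SEM.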

5-hydroxytryptamine receptor 2B (Homo sapiens), sequence (P41595 whole entry): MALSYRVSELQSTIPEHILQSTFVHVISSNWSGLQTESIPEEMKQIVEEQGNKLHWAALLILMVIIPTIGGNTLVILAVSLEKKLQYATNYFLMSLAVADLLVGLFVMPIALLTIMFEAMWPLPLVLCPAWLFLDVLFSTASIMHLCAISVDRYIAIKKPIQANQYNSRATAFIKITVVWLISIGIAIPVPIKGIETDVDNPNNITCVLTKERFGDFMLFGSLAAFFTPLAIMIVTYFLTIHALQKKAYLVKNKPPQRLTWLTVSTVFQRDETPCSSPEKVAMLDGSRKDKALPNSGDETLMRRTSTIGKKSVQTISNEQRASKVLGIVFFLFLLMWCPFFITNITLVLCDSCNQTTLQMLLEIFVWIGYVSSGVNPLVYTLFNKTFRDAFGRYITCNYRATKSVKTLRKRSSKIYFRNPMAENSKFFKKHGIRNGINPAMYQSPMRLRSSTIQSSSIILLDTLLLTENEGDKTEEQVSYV
5-hydroxytryptamine receptor 2A (Homo sapiens), sequence (P28223 whole entry): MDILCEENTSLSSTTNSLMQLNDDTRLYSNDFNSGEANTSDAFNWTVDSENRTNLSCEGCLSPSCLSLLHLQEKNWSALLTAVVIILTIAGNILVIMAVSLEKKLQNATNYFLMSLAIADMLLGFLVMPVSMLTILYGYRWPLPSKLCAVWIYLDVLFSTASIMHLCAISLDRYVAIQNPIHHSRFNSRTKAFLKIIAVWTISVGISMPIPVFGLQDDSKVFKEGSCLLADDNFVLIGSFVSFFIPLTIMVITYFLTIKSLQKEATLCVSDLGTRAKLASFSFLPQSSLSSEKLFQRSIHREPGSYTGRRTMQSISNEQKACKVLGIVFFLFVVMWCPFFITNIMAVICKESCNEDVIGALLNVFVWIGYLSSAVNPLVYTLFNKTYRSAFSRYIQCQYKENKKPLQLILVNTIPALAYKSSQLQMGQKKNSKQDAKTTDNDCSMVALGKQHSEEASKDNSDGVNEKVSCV

Row | Structure (SMILES) | Activity (Mus musculus [1]) | Activity (Mus musculus [2]) | also measured
1 | CN1C[C@]2(C)C[C@@]23c2cccc4[nH]cc(c24)C[C@H]13 | Active | Active | 
2 | CN(C)CCn1cc(Cc2ccccn2)c2cc(F)ccc21 | inactive | inactive | 
3 | CCN(CC)C(=O)[C@H]1CN(C)[C@H]2Cc3c[nH]c4cccc(c34)[C@@H]1C2 | inactive | inactive | Activity [3]: inactive; Activity [4]: inactive; Activity [5]: inactive; Activity [6]: inactive
4 | CN1C[C@H](CO)C=C2c3cccc4[nH]cc(c34)C[C@@H]21 | inactive | inactive | 
5 | CC(C)C[C@H]1C(=O)N2CCC[C@H]2[C@]2(O)O[C@](NC(=O)[C@@H]3C=C4c5cccc6[nH]c(Br)c(c56)C[C@H]4N(C)C3)(C(C)C)C(=O)N12 [BROMOCRIPTINE] |  |  | Activity (Mus musculus [7]): 70%; Activity (Mus musculus [8]): 70%
6 | CN(C)CCn1cc(Cc2ccccn2)c2ccc(F)cc21 | inactive | inactive | 
7 | CN(C)CCn1cc(Cc2ccccn2)c2c(Br)cccc21 | Active | Active | 
8 | CN1C[C@@H](CO)C=C2c3cccc4[nH]cc(c34)C[C@@H]21 | inactive | inactive | 
9 | CN1C[C@H](CO)C=C2c3cccc4[nH]cc(c34)C[C@H]21 | Active | Active | 
10 | CN1C[C@@]2(C)C[C@]23c2cccc4[nH]cc(c24)C[C@@H]13 | Active | Active | 
11 | CN1C[C@@H](CO)C=C2c3cccc4[nH]cc(c34)C[C@H]21 | Active | Active | 
